In ChEMBL document CHEMBL1158715, “Eremophilane-type sesquiterpene derivatives from Senecio aegyptius var. discoideus” (J Nat Prod, 2005):
Calls of active or inactive are those of the source. The rule behind the calls is not given here.

What was measured:
Type in all cases: functional, organism-based
Bacillus cereus [1] = assay: Antimicrobial activity against Bacillus cereus El-U 8180 at 400 ug/ml
Summary of the method: (§1)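 Filter paper disk diffusion on nutrient agar seeded with the test bacterium. Disks were soaked in the test solution for 30 s, then placed on the agar surface. Plates were incubated at 30 °C for 2 days. Five replicates were run per compound at each concentration. Ampicillin at 200 and 400 μg/mL served as the reference.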

Serratia sp. [2] = assay: Antimicrobial activity against Serratia El-U 9213 at 200 ug/ml; summary of the method: as §1
Bacillus cereus [3] = assay: Antimicrobial activity against Bacillus cereus El-U 8180 at 200 ug/ml; summary of the method: as §1
Serratia sp. [4] = assay: Antimicrobial activity against Serratia El-U 9213 at 400 ug/ml; summary of the method: as §1

SMILES	Activity (Bacillus cereus [1])	Activity (Serratia sp. [2])	Activity (Bacillus cereus [3])	Activity (Serratia sp. [4])
CO[C@@]12C[C@@]34O[C@@H]3CC[C@H](C)[C@@]4(C)CC1=C(C)C(=O)O2	Active	inactive	Active	inactive
CC1=C2C[C@@]3(C)C(=C[C@H]2OC1=O)[C@H](O)CC[C@@H]3C	Active	inactive	Active	inactive
CO[C@@]12C[C@@H]3C(=O)CC[C@H](C)[C@@]3(C)CC1=C(C)C(=O)N2	Active	inactive	Active	inactive
CC1=C2C[C@]3(C)[C@@H](C)CC[C@H]4O[C@]43C[C@@]2(O)OC1=O	Active	Active	Active	Active
CO[C@@]12C=C3[C@H](O)CC[C@H](C)[C@@]3(C)CC1=C(C)C(=O)O2	Active	Active	Active	Active
CC1=C2C[C@@]3(C)C(=C[C@@]2(O)OC1=O)[C@H](O)CC[C@@H]3C	Active	Active	Active	Active
